Rtt109 HAT inh = blocks Candida albicans Rtt109/Vps75 acetyltransferase activity; AID 540336; inhibition, % at 34.9 µM; purified Rtt109/Vps75, ThioGlo CoA-SH fluorescence, 4 h; Q5AAJ8; 330,000 compounds, 0.16% hits;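 active = inhibition of at least 50% in every replicate; inconclusive = best replicate reaches 50% inhibition but some replicates fall short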
dFosB activator = activators of mouse delta FosB homodimer; P13346; purified delta FosB, TAMRA-CDK5 oligo fluorescence polarization; percent of positive-control signal above neutral wells; activation, % at 25 µM; 340,000 compounds, 0.99% hits;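 active = mean activation above about 17%, with every replicate also reaching it, limit read from the data, passing the limit was not always enough; inconclusive = only one of the two conditions met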
Target sequence (P13346 whole entry, looked up): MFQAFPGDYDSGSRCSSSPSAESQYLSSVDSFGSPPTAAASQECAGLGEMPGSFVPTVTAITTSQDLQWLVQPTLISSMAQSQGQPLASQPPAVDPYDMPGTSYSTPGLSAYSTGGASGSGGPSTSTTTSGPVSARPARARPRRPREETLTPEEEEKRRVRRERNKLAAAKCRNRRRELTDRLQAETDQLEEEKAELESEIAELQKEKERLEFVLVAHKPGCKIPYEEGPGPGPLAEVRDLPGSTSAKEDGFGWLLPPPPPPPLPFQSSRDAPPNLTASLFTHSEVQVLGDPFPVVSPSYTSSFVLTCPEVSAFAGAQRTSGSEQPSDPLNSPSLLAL
DYRK1A inh = blocks rat Dyrk1A kinase activity; ADP-Glo luminescence, NFATc1 peptide; 310,000 compounds, 0.43% hits; inhibition, % at 12.5 µM; Q63470; in the data active = inhibition above about 50%;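 also: plate controls were vehicle with enzyme for no effect and no enzyme for full effect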
CAL PDZ FP-1 = inhibitors of human CAL PDZ peptide binding; Q9HD26; purified CAL PDZ, TMR-peptide fluorescence polarization, 1 h; inhibition, % at 20 µM; 330,000 compounds, 0.02% hits;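 active = highest replicate inhibition of at least 40%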;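 also: plate controls were DMSO neutral control wells for no effect and unlabeled competitor peptide control wells for full effect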
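Control set: unlabelled peptide and DMSO controls / Material: purified CerCALP PDZ construct / Timing: 1 h incubation at room temperature before polarization reading / Doses: 20 µM, one dose / Detection: fluorescence polarization (mP)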
CDK5 inh = CDK5/p35 (human) kinase inhibition; Recombinant CDK5/p35, ADP-Glo luminescence, 60 min; AID 488839; inhibition, % at 10 µM; Q00535+Q15078; 330,000 compounds, 0.01% hits;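 active = highest replicate inhibition of at least 50% and at least 75% of replicates reaching 50%; inconclusive = only one of the two criteria met; inactive = both criteria failed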;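 also: plate controls were DMSO neutral control for no effect and GW8510 at 10 µM for full effect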
CAL PDZ FP-2 = blocks peptide binding to the human CAL PDZ domain. Q9HD26. purified CAL PDZ, TMR-peptide fluorescence polarization, 1 h. inhibition, % at 24.9 µM. 300,000 compounds, 0.92% hits;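 active = mean inhibition of at least 30% with at least half of replicates also reaching 30%; inconclusive = no clear call, values can overlap the other calls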;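 also: 0% = DMSO neutral control and 100% = excess unlabeled competitor peptide PRC23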
The depositor's hits bear a star. An excerpt weighted towards active compounds, which were near 2.2% of everything screened.

Results for C#CCOCCOCCOCCNc1nc(N2CCN(C(=O)[C@H]([C@@H](C)CC)n3cc([C@@H](N)Cc4ccc(O)cc4)nn3)CC2)nc(N2CCN(C(=O)[C@H](Cc3cc4ccccc4[nH]3)n3cc([C@@H](N)CC(C)C)nn3)CC2)n1 ?
Rtt109 HAT inh: 4.9; dFosB activator: 23.4*; DYRK1A inh: 9.8; CAL PDZ FP-1: -0.3; CDK5 inh: 1.6; CAL PDZ FP-2: 5.2

How did COc1ccc(C(=O)CC(SCC(NC(C)=O)C(=O)O)c2ccc(Cl)cc2)cc1OC (stereo not given) do in these assays?
Rtt109 HAT inh: -2.6; dFosB activator: -1.7; DYRK1A inh: 2.9; CAL PDZ FP-1: -0.7; CDK5 inh: -0.6; CAL PDZ FP-2: -0.9

What do the screens show for `O=C(c1cc2ccc([N+](=O)[O-])cc2oc1=O)N1CCOCC1`?
Rtt109 HAT inh: 1.8; dFosB activator: 7.1; DYRK1A inh: -3.6; CAL PDZ FP-1: -1.0; CDK5 inh: 0.7; CAL PDZ FP-2: -2.4

What do the screens show for `COc1ccccc1CCNC(=O)c1cccc(NC(=O)CC2SC(N3CCCCC3)=NC2=O)c1` (stereo not given)?
Rtt109 HAT inh: 7.9; dFosB activator: -19.7; DYRK1A inh: -1.9; CAL PDZ FP-1: -1.1; CDK5 inh: -3.1; CAL PDZ FP-2: -0.8

How did O=C(Nc1ccc(CN2CCOCC2)cc1)c1ccc(-c2cccc(Cl)c2)o1 do in these assays?
Rtt109 HAT inh: -2.5; dFosB activator: -20.0; CAL PDZ FP-1: -3.0; CDK5 inh: 2.5; CAL PDZ FP-2: 89.2*

What do the screens show for `Cc1noc(C)c1S(=O)(=O)N1CCN(S(=O)(=O)c2ccccc2C#N)CC1`?
Rtt109 HAT inh: -3.1; dFosB activator: 2.6; DYRK1A inh: 0.8; CAL PDZ FP-1: -1.9; CDK5 inh: 0.2; CAL PDZ FP-2: 33.9*

What do the screens show for `O=C1c2cccc3cccc(c23)C(=O)C1(O)O`?
Rtt109 HAT inh: -4.8; dFosB activator: -4.0; DYRK1A inh: 78.7*; CAL PDZ FP-1: 0.1; CDK5 inh: -1.9

Results for Cc1ccc(C(c2nnnn2C2CCCCC2)N2CCc3ccccc32)cc1 (stereo not given) ?
Rtt109 HAT inh: 1.6; dFosB activator: -12.5; DYRK1A inh: -4.1; CAL PDZ FP-1: -1.3; CDK5 inh: -0.9; CAL PDZ FP-2: 74.3*

What do the screens show for `CCN(CC)CCCn1c2c(c(SCC(=O)Nc3nccs3)nc1=O)CCC2`?
Rtt109 HAT inh: -4.4; dFosB activator: -0.2; DYRK1A inh: 0.7; CAL PDZ FP-1: -1.5; CDK5 inh: -2.8; CAL PDZ FP-2: -2.9

Results for COc1ccc(NC(=O)N2CCN(S(C)(=O)=O)CC2)c(OC)c1 ?
Rtt109 HAT inh: -5.1; dFosB activator: 6.5; DYRK1A inh: 0.7; CAL PDZ FP-1: -2.9; CDK5 inh: 1.4; CAL PDZ FP-2: 38.1*

Results for CCOc1ccc(S(=O)(=O)N(C)CC(=O)NC2CCCC2)cc1 ?
Rtt109 HAT inh: -0.9; dFosB activator: 2.2; CAL PDZ FP-1: -0.3; CDK5 inh: 0.3

How did COc1cc(/C=C/c2ccc3cccc([N+](=O)[O-])c3n2)ccc1OCC(=O)O do in these assays?
Rtt109 HAT inh: 27.4; dFosB activator: -6.0; DYRK1A inh: 45.6; CAL PDZ FP-1: -1.7; CDK5 inh: -1.5; CAL PDZ FP-2: -2.1

Results for COC(=O)CN1C(=O)S/C(=C/c2ccc(N3CCCCC3)o2)C1=O ?
Rtt109 HAT inh: -5.1; dFosB activator: 1.6; DYRK1A inh: 5.0; CAL PDZ FP-1: 0.0; CDK5 inh: -3.8; CAL PDZ FP-2: -2.2

How did CC(=O)Nc1ccc2nc(NC(=O)COc3ccc([N+](=O)[O-])cc3)sc2c1 do in these assays?
Rtt109 HAT inh: 11.3; dFosB activator: 3.5; DYRK1A inh: -1.5; CAL PDZ FP-1: -0.3; CDK5 inh: 0.1

How did COc1ccc(/C=N/NC(=O)c2cc(Br)ccc2O)cc1Cn1cc(Cl)cn1 do in these assays?
Rtt109 HAT inh: 12.1; dFosB activator: 2.6; DYRK1A inh: 0.3; CAL PDZ FP-1: -3.2; CDK5 inh: -0.4; CAL PDZ FP-2: -1.1

What do the screens show for `CC(C)c1c(Cl)c(O)c(-c2ccccc2)c(=O)n1-c1ccc(F)cc1`?
Rtt109 HAT inh: -5.6; dFosB activator: -0.9; CAL PDZ FP-1: -0.5; CDK5 inh: 0.3; CAL PDZ FP-2: 38.0*

Results for CN(C)CCN1C(=O)c2cccc3cc([N+](=O)[O-])cc(c23)C1=O ?
Rtt109 HAT inh: 11.2; dFosB activator: 49.1*; DYRK1A inh: 2.2; CAL PDZ FP-1: -0.2; CDK5 inh: 0.9; CAL PDZ FP-2: 0.9

Screening data: PubChem, Broad Institute
